From ChEMBL document CHEMBL1134532, “Reversible carnitine palmitoyltransferase inhibitors with broad chemical diversity as potential antidiabetic agents” (J Med Chem, 2001)

Columns and labels:
[1] = molecular target: T1, Carnitine O-palmitoyltransferase 1, liver isoform (Rattus norvegicus, UniProt P32198); test: Inhibition of rat liver mitochondrial carnitine palmitoyltransferase 1 using [14C]palmitoyl-CoA radioligand
T1 sequence (P32198 whole entry): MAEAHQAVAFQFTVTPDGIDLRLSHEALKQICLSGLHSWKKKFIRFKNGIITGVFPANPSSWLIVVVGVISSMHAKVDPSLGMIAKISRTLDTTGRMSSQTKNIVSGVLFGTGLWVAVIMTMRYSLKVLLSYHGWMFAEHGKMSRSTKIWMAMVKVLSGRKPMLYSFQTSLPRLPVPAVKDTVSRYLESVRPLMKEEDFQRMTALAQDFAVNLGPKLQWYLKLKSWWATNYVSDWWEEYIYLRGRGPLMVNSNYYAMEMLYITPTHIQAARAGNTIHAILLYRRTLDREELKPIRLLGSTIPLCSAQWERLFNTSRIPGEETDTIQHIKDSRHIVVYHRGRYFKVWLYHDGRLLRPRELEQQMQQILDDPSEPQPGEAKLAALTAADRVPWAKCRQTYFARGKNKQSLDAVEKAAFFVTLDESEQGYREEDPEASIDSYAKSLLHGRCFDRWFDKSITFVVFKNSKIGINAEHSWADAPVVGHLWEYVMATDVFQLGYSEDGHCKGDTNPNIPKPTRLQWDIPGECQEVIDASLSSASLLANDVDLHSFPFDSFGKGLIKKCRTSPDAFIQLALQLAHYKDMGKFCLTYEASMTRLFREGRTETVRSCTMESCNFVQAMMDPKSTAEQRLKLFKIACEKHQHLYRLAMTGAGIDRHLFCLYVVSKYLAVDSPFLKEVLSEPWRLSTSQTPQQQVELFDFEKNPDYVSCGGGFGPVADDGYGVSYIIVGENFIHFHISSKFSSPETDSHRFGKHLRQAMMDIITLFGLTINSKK
In short: (§1)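 Performed on intact rat mitochondria: liver for L-CPT I, heart for M-CPT I. IC50 in µM calculated from the inhibition curve. Values are means of two determinations in triplicate, with variation between experiments under 8%.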

[2] = molecular target: T2, Carnitine O-palmitoyltransferase 1, muscle isoform (Rattus norvegicus, UniProt Q63704); test: Inhibitory activity against rat heart mitochondrial carnitine palmitoyltransferase 1b using [14C]palmitoyl-CoA as radioligand; in short: as §1
T2 sequence (Q63704 whole entry): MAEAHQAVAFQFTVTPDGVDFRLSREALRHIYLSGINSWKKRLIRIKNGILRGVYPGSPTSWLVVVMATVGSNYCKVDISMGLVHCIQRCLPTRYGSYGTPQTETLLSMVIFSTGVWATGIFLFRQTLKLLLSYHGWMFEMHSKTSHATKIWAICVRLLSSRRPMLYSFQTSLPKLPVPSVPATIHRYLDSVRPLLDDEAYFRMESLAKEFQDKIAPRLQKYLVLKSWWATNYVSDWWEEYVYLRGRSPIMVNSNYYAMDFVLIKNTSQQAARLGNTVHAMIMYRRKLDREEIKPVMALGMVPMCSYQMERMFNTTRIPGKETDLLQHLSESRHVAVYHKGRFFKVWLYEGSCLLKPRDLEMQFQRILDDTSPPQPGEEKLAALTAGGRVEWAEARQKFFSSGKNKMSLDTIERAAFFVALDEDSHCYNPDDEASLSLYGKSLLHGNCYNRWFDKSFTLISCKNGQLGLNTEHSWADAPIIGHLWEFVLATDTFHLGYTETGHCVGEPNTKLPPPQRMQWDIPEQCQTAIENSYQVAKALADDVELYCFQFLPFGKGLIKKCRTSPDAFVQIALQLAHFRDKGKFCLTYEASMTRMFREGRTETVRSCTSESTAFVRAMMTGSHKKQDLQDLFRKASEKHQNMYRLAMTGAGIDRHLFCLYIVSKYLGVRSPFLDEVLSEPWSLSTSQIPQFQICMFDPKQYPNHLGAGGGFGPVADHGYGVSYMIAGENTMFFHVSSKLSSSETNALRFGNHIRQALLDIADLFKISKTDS

Compound | IC50 [1] | IC50 [2]
CCCCCCCCCNC(=O)OC(C[n+]1ccccc1)CP(=O)(O)O (centres undefined) | > 300 µM | –
CCCCCCCCCCCCCCNC(CC(=O)[O-])C[N+](C)(C)C (centres undefined) | 230 µM | –
CCCCCCCCCOC(=O)OC(CC(=O)O)C[N+](C)(C)C (centres undefined) | > 300 µM | –
CCCCCCCCCCCCCCOC(CC(=O)[O-])C[N+](C)(C)C (centres undefined) | 47 µM | –
CCCCCCCCNC(CC(=O)[O-])C[N+](C)(C)C (centres undefined) | > 300 µM | –
CCCCCCCCCCCCCCOC(Cc1nn[n-]n1)C[N+](C)(C)C (centres undefined) | > 300 µM | –
CCCCCCCCOC(CC(=O)[O-])C[N+](C)(C)C (centres undefined) | > 300 µM | –
CCCCCCCCCNC(=S)NC(CC(=O)[O-])C[N+](C)(C)C (centres undefined) | 122 µM | –
CCCCCCCCCCS(=O)(=O)NC(CC(=O)[O-])C[N+](C)(C)C (centres undefined) | 1.6 µM | 2.3 µM
CCCCCCCCCNC(=O)OC(C[N+](C)(C)C)CP(=O)([O-])O (centres undefined) | > 300 µM | –

Further lines, results first:

IC50 [1] | IC50 [2] | Compound
6 µM | > 10 µM | CCCCCCCCCCCNS(=O)(=O)N[C@@H](CC(=O)[O-])C[N+](C)(C)C
0.7 µM | 3.4 µM | CCCCCCCCCCCCS(=O)(=O)N[C@H](CC(=O)[O-])C[N+](C)(C)C
0.8 µM | 5.8 µM | CCCCCCCCCCCNS(=O)(=O)N[C@H](CC(=O)[O-])C[N+](C)(C)C
6 µM | > 10 µM | CCCCCCCCCCCCS(=O)(=O)N[C@@H](CC(=O)[O-])C[N+](C)(C)C
> 300 µM | – | CCCCCCCCCNC(=O)OC(CC(=O)[O-])C[P+](C)(C)C (centres undefined)
> 300 µM | – | CCCCCCCCCCCCCCOC(=O)OC(CC(=O)[O-])C[N+]12CCC(CC1)CC2 (centres undefined)
> 300 µM | – | CCCCCCCCCNC(=O)OC(CC(=O)[O-])C[N+](C)(C)C (centres undefined)
> 300 µM | – | CCCCCCCCCCCCCCOC(=O)OC(C[N+]12CCC(CC1)CC2)CP(=O)([O-])O (centres undefined)
2.3 µM | 3.8 µM | CCCCCCCCCNS(=O)(=O)NC(CC(=O)[O-])C[N+](C)(C)C (centres undefined)
19.5 µM | 83.2 µM | CCCCCCCCCNC(=O)NC(CC(=O)[O-])C[N+](C)(C)C (centres undefined)
22.3 µM | 211 µM | CCCCCCCCOC(=O)NC(CC(=O)[O-])C[N+](C)(C)C (centres undefined)
